Assay results: ChEMBL document CHEMBL4265907, “Design, synthesis and pharmacological evaluation of N4,N6-disubstituted pyrimidine-4,6-diamine derivatives as potent EGFR inhibitors in non-small cell lung cancer” (Eur J Med Chem, 2018)
Activity calls are given as the source filed them. The rule behind the calls is not given here.

Assays:
BEAS-2B = test: Cytotoxicity against human BEAS2B cells after 72 hrs by MTT assay; type: cell-based
Summary of the method: (§1)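 Cells seeded at 3000/well in growth medium with 10% FBS and left overnight. Treated in triplicate for 72 h at nine concentrations (0.458 to 30,000 nM), with DMSO-only controls. MTT (5 mg/mL) added for the last 4 h, formazan dissolved in DMSO, absorbance read at 490 nm. IC50 from non-linear sigmoidal dose-response fit.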

NCI-H3255 [1] = test: Antiproliferative activity against human H3255 cells after 72 hrs by MTT assay; type: functional, cell-based; settings: NCI-H3255, 72 h; summary of the method: as §1
[2] = biological target: Vascular endothelial growth factor receptor 2 (Homo sapiens) (UniProt P35968); test: Inhibition of N-terminal GST-tagged human KDR cytoplasmic domain (790 to 1356 residues) expressed in baculovirus expression system at […] using FAM-labeled peptide as substrate after 10 mins by mobility shift assay relative to control
Summary of the method: (§2)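 Caliper mobility-shift kinase assay. Kinase in kinase base buffer was preincubated with compound for 10 min at room temperature. FAM-labelled peptide and ATP at Km were then added, and the reaction ran at 28 °C until quenched with buffer. Screening concentration was 1 µM. Percent inhibition = (max − conversion)/(max − min) × 100, with DMSO as max and a low control as min.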

PC-9 = test: Antiproliferative activity against human PC9 cells after 72 hrs by MTT assay; type: functional, cell-based; settings: PC-9, 72 h; summary of the method: as §1
HCC827 [3] = test: Antiproliferative activity against human HCC827 cells after 72 hrs by MTT assay; type: functional, cell-based; settings: HCC827, 72 h; summary of the method: as §1
NCI-H1975 [4] = test: Antiproliferative activity against human NCI-H1975 cells after 72 hrs by MTT assay; type: functional, cell-based; settings: NCI-H1975, 72 h; summary of the method: as §1
[5] = biological target: Fibroblast growth factor receptor 1 (Homo sapiens) (UniProt P11362); test: Inhibition of N-terminal GST-tagged human FGFR1 cytoplasmic domain (398 to 822 residues) expressed in baculovirus expression system at […] using FAM-labeled peptide as substrate after 10 mins by mobility shift assay relative to control; summary of the method: as §2
[6] = biological target: Epidermal growth factor receptor (Homo sapiens, UniProt P00533); test: Inhibition of N-terminal GST-tagged wild type human EGFR cytoplasmic domain (669 to 1210 residues) expressed in baculovirus expression system using FAM-labeled peptide as substrate after 10 mins by mobility shift assay
[7] = biological target: Epidermal growth factor receptor (Homo sapiens, UniProt P00533, DEL747/DEL747-750); test: Inhibition of N-terminal GST-tagged human EGFR del 747-750 mutant cytoplasmic domain expressed in baculovirus expression system using FAM-labeled peptide as substrate after 10 mins by mobility shift assay
A-431 [8] = test: Antiproliferative activity against human A431 cells after 72 hrs by MTT assay; type: functional, cell-based; settings: A-431, 72 h; summary of the method: as §1
HCC827 [9] = test: Induction of apoptosis in human HCC827 cells assessed as late apoptotic cells at 1000 nM after 48 hrs by Annexin V-FITC/PI staining based flow cytometry (reference value: 1.15%); type: functional
HCC827 [10] = test: Induction of apoptosis in human HCC827 cells assessed as early apoptotic cells at 1000 nM after 48 hrs by Annexin V-FITC/PI staining based flow cytometry (reference value: 2.83%); type: functional
A-431 [11] = test: Induction of apoptosis in human A431 cells assessed as early apoptotic cells at 1000 nM after 48 hrs by Annexin V-FITC/PI staining based flow cytometry (reference value: 3.40%); type: functional
NCI-H3255 [12] = test: Induction of apoptosis in human H3255 cells assessed as necrotic cells at 1000 nM after 48 hrs by Annexin V-FITC/PI staining based flow cytometry (reference value: 7.06%); type: functional
NCI-H1975 [13] = test: Cell cycle arrest in human NCI-H1975 cells assessed as accumulation at G2/M phase at 500 nM after 24 hrs by propidium iodide staining based flow cytometry; type: functional
Summary of the method: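 H1975 cells (2×10^5) seeded in 6-well plates overnight, then given fresh growth medium with drug (50–500 nM range; reference drug 500 nM) or 1‰ DMSO control for 24 h; cells collected with medium, washed in cold PBS, fixed in 70% cold ethanol at –20 °C overnight, stained with PI/RNase buffer, analysed by flow cytometry; triplicates, mean ± SEM.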

A-431 [14] = test: Induction of apoptosis in human A431 cells assessed as necrotic cells at 1000 nM after 48 hrs by Annexin V-FITC/PI staining based flow cytometry (reference value: 4.16%); type: functional
HCC827 [15] = test: Induction of apoptosis in human HCC827 cells assessed as viable cells at 1000 nM after 48 hrs by Annexin V-FITC/PI staining based flow cytometry (reference value: 94.6%); type: functional; settings: HCC827, 48 h, read-out: Activity
HCC827 [16] = test: Induction of apoptosis in human HCC827 cells assessed as necrotic cells at 1000 nM after 48 hrs by Annexin V-FITC/PI staining based flow cytometry (reference value: 1.41%); type: functional
A-431 [17] = test: Induction of apoptosis in human A431 cells assessed as late apoptotic cells at 1000 nM after 48 hrs by Annexin V-FITC/PI staining based flow cytometry (reference value: 2.11%); type: functional
NCI-H3255 [18] = test: Induction of apoptosis in human H3255 cells assessed as viable cells at 1000 nM after 48 hrs by Annexin V-FITC/PI staining based flow cytometry (reference value: 87.9%); type: functional; settings: NCI-H3255, 48 h, read-out: Activity
NCI-H1975 [19] = test: Induction of apoptosis in human NCI-H1975 cells assessed as late apoptotic cells at 1000 nM after 48 hrs by Annexin V-FITC/PI staining based flow cytometry (reference value: 1.91%); type: functional
NCI-H1975 [20] = test: Induction of apoptosis in human NCI-H1975 cells assessed as early apoptotic cells at 1000 nM after 48 hrs by Annexin V-FITC/PI staining based flow cytometry (reference value: 2.07%); type: functional
NCI-H1975 [21] = test: Induction of apoptosis in human NCI-H1975 cells assessed as necrotic cells at 1000 nM after 48 hrs by Annexin V-FITC/PI staining based flow cytometry (reference value: 2.31%); type: functional
NCI-H3255 [22] = test: Induction of apoptosis in human H3255 cells assessed as late apoptotic cells at 1000 nM after 48 hrs by Annexin V-FITC/PI staining based flow cytometry (reference value: 1.77%); type: functional
NCI-H3255 [23] = test: Induction of apoptosis in human H3255 cells assessed as early apoptotic cells at 1000 nM after 48 hrs by Annexin V-FITC/PI staining based flow cytometry (reference value: 3.22%); type: functional
NCI-H1975 [24] = test: Induction of apoptosis in human NCI-H1975 cells assessed as viable cells at 1000 nM after 48 hrs by Annexin V-FITC/PI staining based flow cytometry (reference value: 93.7%); type: functional; settings: NCI-H1975, 48 h, read-out: Activity
A-431 [25] = test: Induction of apoptosis in human A431 cells assessed as viable cells at 1000 nM after 48 hrs by Annexin V-FITC/PI staining based flow cytometry (reference value: 90.3%); type: functional; settings: A-431, 48 h, read-out: Activity

Chain of Epidermal growth factor receptor (Homo sapiens, UniProt P00533, DEL747/DEL747-750) (P00533 with tags, fused parts or gaps DEL747/DEL747-750 limits assumed): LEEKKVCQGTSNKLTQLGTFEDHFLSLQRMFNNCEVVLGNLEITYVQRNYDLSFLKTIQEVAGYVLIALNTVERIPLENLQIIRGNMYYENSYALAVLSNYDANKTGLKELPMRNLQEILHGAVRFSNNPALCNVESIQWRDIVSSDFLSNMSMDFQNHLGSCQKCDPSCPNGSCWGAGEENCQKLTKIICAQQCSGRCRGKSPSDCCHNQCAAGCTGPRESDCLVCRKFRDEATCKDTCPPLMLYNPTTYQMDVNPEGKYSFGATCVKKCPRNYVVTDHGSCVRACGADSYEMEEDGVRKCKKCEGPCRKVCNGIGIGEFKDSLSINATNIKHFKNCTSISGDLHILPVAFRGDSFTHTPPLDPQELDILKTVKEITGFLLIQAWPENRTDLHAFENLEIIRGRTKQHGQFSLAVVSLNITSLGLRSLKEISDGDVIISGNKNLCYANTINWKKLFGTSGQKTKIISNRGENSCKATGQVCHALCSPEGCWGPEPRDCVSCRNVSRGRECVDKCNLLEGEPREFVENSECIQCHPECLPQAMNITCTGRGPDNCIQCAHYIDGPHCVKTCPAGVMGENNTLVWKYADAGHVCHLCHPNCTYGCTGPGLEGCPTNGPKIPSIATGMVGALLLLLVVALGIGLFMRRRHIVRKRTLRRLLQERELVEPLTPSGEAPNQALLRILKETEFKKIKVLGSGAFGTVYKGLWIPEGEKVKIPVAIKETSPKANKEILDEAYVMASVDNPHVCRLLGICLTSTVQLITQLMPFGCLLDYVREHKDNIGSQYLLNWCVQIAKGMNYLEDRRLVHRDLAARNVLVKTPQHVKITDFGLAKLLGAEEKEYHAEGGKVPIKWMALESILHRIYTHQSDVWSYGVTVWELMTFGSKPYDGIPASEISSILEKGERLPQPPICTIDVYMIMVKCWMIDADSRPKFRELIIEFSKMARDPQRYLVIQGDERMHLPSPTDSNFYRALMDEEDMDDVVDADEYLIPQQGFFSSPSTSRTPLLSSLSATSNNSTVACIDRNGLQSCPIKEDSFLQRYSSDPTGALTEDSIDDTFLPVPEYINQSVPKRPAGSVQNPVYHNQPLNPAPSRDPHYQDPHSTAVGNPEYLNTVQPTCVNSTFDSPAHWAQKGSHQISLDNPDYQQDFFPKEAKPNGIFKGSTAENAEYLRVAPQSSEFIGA
Chain of Epidermal growth factor receptor (Homo sapiens, UniProt P00533) (P00533 whole entry, the tested form may be a part): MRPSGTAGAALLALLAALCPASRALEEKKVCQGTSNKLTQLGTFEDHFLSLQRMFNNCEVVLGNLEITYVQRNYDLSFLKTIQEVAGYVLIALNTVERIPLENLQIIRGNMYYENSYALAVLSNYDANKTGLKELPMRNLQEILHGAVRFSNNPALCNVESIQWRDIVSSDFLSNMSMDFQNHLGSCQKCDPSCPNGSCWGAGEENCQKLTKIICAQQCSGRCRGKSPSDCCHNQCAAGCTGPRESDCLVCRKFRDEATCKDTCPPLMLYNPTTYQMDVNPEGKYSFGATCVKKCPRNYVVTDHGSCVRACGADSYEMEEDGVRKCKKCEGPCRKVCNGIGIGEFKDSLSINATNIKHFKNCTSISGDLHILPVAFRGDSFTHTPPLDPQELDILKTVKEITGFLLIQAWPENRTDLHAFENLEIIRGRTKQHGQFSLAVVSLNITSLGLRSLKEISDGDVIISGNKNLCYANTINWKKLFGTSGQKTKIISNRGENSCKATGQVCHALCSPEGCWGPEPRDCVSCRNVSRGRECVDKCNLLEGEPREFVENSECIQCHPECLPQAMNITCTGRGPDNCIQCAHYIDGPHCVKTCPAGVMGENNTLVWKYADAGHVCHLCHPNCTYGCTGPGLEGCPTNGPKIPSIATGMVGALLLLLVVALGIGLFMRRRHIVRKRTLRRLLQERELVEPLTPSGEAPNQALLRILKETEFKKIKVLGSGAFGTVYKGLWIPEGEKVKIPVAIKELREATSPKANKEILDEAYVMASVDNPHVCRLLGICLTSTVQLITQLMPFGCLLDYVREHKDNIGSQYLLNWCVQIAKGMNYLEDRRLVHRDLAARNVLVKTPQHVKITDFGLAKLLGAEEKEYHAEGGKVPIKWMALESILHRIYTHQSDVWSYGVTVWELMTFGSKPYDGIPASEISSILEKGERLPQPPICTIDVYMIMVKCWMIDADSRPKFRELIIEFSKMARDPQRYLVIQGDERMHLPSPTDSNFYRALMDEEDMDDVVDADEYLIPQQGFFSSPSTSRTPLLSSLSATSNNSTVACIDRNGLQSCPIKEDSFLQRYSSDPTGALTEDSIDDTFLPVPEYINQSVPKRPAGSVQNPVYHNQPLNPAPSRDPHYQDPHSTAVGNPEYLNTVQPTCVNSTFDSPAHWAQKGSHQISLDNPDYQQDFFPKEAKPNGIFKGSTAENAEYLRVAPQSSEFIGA
Chain of Vascular endothelial growth factor receptor 2 (Homo sapiens) (P35968 whole entry, the tested form may be a part): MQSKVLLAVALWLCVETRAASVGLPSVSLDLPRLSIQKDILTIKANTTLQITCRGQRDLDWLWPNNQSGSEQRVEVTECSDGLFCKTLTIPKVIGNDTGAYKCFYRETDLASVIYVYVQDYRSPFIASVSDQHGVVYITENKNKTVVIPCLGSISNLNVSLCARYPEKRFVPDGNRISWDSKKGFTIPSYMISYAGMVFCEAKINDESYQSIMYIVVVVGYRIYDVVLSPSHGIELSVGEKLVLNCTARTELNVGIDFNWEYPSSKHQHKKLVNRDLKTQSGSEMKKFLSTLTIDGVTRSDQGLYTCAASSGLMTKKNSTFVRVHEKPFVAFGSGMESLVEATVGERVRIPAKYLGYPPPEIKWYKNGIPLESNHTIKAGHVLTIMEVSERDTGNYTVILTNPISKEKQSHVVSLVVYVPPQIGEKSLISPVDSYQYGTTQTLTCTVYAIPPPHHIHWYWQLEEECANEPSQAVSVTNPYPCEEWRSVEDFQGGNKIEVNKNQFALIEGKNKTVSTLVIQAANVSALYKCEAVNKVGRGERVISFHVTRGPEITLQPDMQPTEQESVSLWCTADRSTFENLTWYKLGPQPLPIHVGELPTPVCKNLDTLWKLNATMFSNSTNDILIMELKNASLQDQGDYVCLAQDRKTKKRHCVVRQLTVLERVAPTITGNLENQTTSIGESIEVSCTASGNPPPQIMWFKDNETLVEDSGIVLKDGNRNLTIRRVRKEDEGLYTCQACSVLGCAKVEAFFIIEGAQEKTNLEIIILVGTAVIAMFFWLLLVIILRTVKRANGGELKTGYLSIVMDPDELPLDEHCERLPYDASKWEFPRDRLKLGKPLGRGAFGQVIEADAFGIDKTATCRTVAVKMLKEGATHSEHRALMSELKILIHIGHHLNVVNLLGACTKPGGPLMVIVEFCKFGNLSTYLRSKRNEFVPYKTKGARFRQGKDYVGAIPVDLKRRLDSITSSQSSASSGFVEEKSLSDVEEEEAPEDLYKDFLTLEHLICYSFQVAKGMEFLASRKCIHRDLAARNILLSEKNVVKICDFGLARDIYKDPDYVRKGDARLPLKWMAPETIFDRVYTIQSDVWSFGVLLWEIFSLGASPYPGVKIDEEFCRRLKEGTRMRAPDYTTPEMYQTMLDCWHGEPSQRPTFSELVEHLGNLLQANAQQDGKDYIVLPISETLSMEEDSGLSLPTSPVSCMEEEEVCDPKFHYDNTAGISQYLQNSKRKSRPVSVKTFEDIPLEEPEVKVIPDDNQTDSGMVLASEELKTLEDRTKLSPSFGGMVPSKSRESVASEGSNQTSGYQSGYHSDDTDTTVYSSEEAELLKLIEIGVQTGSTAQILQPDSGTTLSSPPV

Compound | IC50 (BEAS-2B) [µM] | IC50 (NCI-H3255 [1]) [µM] | inhibition [2] [%] | IC50 (PC-9) [nM] | IC50 (HCC827 [3]) [µM] | IC50 (NCI-H1975 [4]) [µM] | inhibition [5] [%] | IC50 [6] [nM] | IC50 [7] [nM] | IC50 (A-431 [8]) [µM] | further results
COc1ccc(OC)c(Nc2cc(Nc3ccc(F)cc3)ncn2)c1 | 18 | > 30 | 12.4 | 640 | 1.72 | > 30 | -3.1 | 336 | 208 | > 30 | 
O=C(Nc1cc(N2CCOCC2)ncn1)c1ccc(F)cc1 | 20.9 | 1.87 | 31 | 870 | 1.96 | 1.97 | 8.8 | 131 | 63 | 1.13 | 
CCOC(=O)CCCC(=O)Nc1cc(Nc2cccc(Cl)c2)ncn1 | 21.1 | > 30 | 16 | > 30000 | > 30 | > 30 | 0.5 | 27 | > 10000 | 0.49 | 
CCOc1ccc(Nc2cc(NC(=O)c3ccccc3)ncn2)cc1 | 17.4 | 9.17 | 11.3 | 2090 | 7 | 7.07 | -8.8 | > 10000 | 754 | 6.54 | 
COc1ccc(OC)c(Nc2cc(Nc3ccc(N4CCN(C)CC4)cc3)ncn2)c1 | 18.1 | > 30 | 28.5 | > 30000 | 24.3 | > 30 | 4.7 | 288 | > 10000 | > 30 | 
COc1cc2ncnc(Nc3cccc(Cl)c3F)c2cc1OC(=O)N1CCN(C)C[C@H]1C [AZD-3759] | 18.7 | 0.09 |  | 50 | 0.03 | 24.2 |  |  |  | 3.5 | Activity (HCC827 [9]): 12.8%; Activity (HCC827 [10]): 6.11%; Activity (A-431 [11]): 7.35%; Activity (NCI-H3255 [12]): 6.05%; Activity (NCI-H1975 [13]): inactive; Activity (A-431 [14]): 1.17%; viability at 1 µM (HCC827 [15]): 78.4%; Activity (HCC827 [16]): 2.77%; Activity (A-431 [17]): 2.88%; viability at 1 µM (NCI-H3255 [18]): 83.7%; Activity (NCI-H1975 [19]): 5.39%; Activity (NCI-H1975 [20]): 9.95%; Activity (NCI-H1975 [21]): 2.65%; Activity (NCI-H3255 [22]): 1.71%; Activity (NCI-H3255 [23]): 8.51%; viability at 1 µM (NCI-H1975 [24]): 82%; viability at 1 µM (A-431 [25]): 88.6%
O=C(O)CCC(=O)Nc1cc(Nc2ccc(Cl)cc2)ncn1 | 19 | 4.37 | 15.7 | 790 | 3.13 | 2.73 | 5.2 | > 10000 | 792 | 1.9 | 
COc1cccc(Nc2cc(Nc3cccc(Cl)c3)ncn2)c1 | 17.6 | > 30 | 19.2 | 1660 | 4.04 | > 30 | -3.8 | > 10000 | 974 | 15.2 | 
O=C(Nc1cc(Nc2ccc(Cl)cc2)ncn1)c1ccc(F)cc1 | 18.6 | > 30 | 9.3 | 820 | > 30 | 17.6 | 16.3 | > 10000 | 1410 | > 30 | 
O=C(O)CCCC(=O)Nc1cc(Nc2ccccc2)ncn1 | 17.9 | 2.94 | 4.9 | 940 | 2.22 | 1.85 | -4 | > 10000 | 105 | 1.19 | 
CCNc1cc(Nc2cccc(Cl)c2)ncn1 |  |  | 6.9 |  |  |  | -7.7 | 170 | > 10000 |  | 
Clc1ccc(Nc2cc(Nc3cccc(Cl)n3)ncn2)cc1 | 18.1 | > 30 | 8.5 | 1180 | > 30 | > 30 | -5.7 | 324 | 229 | > 30 | 
COc1ccc(OC)c(Nc2cc(NC(=O)CCCC(=O)O)ncn2)c1 |  |  | 23.6 |  |  |  | -3.7 | 68 | > 10000 |  | 
